# An excerpt weighted towards active compounds, which were near 3.7% of everything screened.
# KCNK9 inh: blocks the human KCNK9 two-pore domain potassium channel. HEK293 KCNK9, FluxOR thallium flux fluorescence; active compounds read low. B-score at 10 µM. actives 1.2% (n = 310,000);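 active means ratio B-score over 3 SD below the library mean, with starting fluorescence within 5 SD of its mean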;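 further: negative B-score means less thallium flux so channel inhibition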
# KCNQ1 act: potentiators or activators of human KCNQ1 potassium channel | P51787 | CHO-K1 KCNQ1, thallium flux FluxOR fluorescence; active compounds read high | B-score at 10 µM | actives 0.35% (n = 310,000);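 active means fluorescence ratio B-score, a plate-corrected score, at least three library SD, with initial intensity B-score within 5 SD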
# Target sequence (P51787 whole entry, looked up): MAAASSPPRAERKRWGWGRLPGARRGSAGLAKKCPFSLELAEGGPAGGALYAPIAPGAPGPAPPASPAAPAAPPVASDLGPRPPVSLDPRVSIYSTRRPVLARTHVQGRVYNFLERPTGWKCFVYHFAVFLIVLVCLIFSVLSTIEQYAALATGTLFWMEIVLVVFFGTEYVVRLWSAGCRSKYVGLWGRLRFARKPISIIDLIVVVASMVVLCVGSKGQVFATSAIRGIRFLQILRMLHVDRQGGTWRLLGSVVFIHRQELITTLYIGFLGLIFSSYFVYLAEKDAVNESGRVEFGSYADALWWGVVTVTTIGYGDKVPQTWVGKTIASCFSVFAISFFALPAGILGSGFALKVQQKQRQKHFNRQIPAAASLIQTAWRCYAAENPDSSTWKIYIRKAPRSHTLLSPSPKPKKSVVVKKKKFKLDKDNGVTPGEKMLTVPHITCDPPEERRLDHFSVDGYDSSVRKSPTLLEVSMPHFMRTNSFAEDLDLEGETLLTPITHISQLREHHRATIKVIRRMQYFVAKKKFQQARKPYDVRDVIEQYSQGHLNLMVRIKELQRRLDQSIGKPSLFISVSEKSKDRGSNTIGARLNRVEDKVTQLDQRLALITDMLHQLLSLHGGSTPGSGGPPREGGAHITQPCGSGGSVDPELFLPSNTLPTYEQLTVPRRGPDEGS
#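 Assay system: CHO-K1 cells stably expressing KCNQ1; Medium: assay buffer with matched DMSO; Also added: K+/Tl+ depolarizing stimulus; Dosing: single dose; Timing: dye 90 min, compound 20 min, room temperature; Measured by: kinetic FluxOR thallium fluorescence, 10-s 1-Hz baseline, 110-s post-stimulus read; Read-out: peak-minus-minimum fluorescence over initial fluorescence, negative-control normalized, B-scored.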
# KCNQ1 block: human KCNQ1 channel inhibition. P51787. CHO-K1 KCNQ1, FluxOR thallium flux fluorescence; active compounds read high. B-score at 10 µM. actives 1.3% (n = 310,000);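 active means compounds whose thallium flux B-score, printed positive for inhibition, exceeds three library SD while starting fluorescence stays within three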;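 further: channel opened by potassium depolarization with thallium stimulus after 20 min compound exposure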
# KCNK3 block: human KCNK3 channel inhibition, primary screen; O14649; CHO-KCNK3 thallium flux, FluxOR fluorescence; active compounds read low; B-score at 10 µM; actives 0.84% (n = 340,000); AID 602410;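 active means B-score under library mean minus 4 SD, starting fluorescence ratio at most library mean plus 5 SD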;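 further: more negative B-score means stronger inhibition of thallium flux through KCNK3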
# hERG protect: hERG (human) protection from proarrhythmic block; Q12809; CHO-hERG, FluxOR thallium flux, dofetilide IC70 present; activation (rescue from dofetilide block), less the hit threshold, % at 10 µM; actives 0.51% (n = 310,000); AID 1511;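 active means activation above the mean of controls blocked by dofetilide plus 5 SD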;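 further: thallium influx through hERG after potassium depolarization seen as dye fluorescence rise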
# Kir21 inh: blocks the mouse Kir2.1 inward-rectifier potassium channel | AID 1672 | actives 0.85% (n = 310,000) | P35561 | HEK293-Kir2.1, FluxOR thallium flux fluorescence; active compounds read low | B-score at 10 µM;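 active means fluorescence ratio B-score at or below minus 3 SD of library scores, with starting-brightness B-score within 2 SD, cut at about -4.2 in these data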;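 further: channel flux triggered by added potassium and thallium sulfate stimulus; B-score of peak minus minimum fluorescence over baseline after thallium stimulus; more negative B-score means stronger Kir2.1 block with less thallium influx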
# KCNQ1 block val: reconfirmed blocker of the human KCNQ1 potassium channel | shares compounds with KCNQ1 block | KCNQ1 cell line, FluxOR thallium flux fluorescence | inhibition, % at 10 µM | actives 93% (n = 1,600);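 active means primary screen active, with duplicate mean exceeding buffer control mean plus 3 SD of buffer wells, cut at about 28% in these data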
# CHO Tl flux: counter-screen for KCNQ1 inhibitors: effect in parental CHO cells; fluorescence ratio (Tl flux) at 10 µM; shares compounds with KCNQ1 block; AID 588366; actives 21% (n = 1,600); parental CHO-K1, FluxOR thallium flux fluorescence ratio; active compounds read low; zero means no signal rise above baseline;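 active means mean of duplicate thallium-flux fluorescence ratios in parental host cells more than 5 SD below the buffer control mean, cut at about 0.38 in these data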;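 further: ratio is peak minus minimum fluorescence divided by baseline fluorescence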
# KCNQ1 ephys val: blocks human KCNQ1 current in automated patch clamp | actives 20% (n = 490) | KCNQ1-CHO cells | shares compounds with KCNQ1 block | calls only at 10 µM;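 active means KCNQ1 current drop exceeding 3 SD of negative control wells, seen in both duplicate runs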;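 further: steady state current during a 2 s step from -80 to +40 mV; negative values mean current inhibition and positive values mean potentiation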
# KCNQ2 spec: selectivity of KCNQ1 inhibitors: inhibition of rat KCNQ2 channel; shares compounds with KCNQ1 block; KCNQ2 cells, FluxOR thallium flux fluorescence; inhibition, % at 10 µM; actives 71% (n = 1,600);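 active means mean percent inhibition of the KCNQ2 thallium signal more than 5 SD above the buffer-only control wells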;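 further: KCNQ2 expressed in CHO cells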
# KCNQ1-KCNE1 inh: human KCNQ1/KCNE1 inhibition in KCNQ1 specificity screen; shares compounds with KCNQ1 block; AID 652147; actives 77% (n = 1,600); KCNQ1/KCNE1 cells, FluxOR thallium flux fluorescence; inhibition, % at 10 µM;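 active means mean percent inhibition of duplicate wells above the buffer-only control mean plus 3 SD of those controls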
# KCNK9 inh conf: human KCNK9 inhibitor confirmation; shares compounds with KCNK9 inh; HEK293 KCNK9 cells, FluxOR thallium flux fluorescence; inhibition, % at 10 µM; actives 43% (n = 4,900);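 active means thallium signal inhibited by more than 5 SD of the compound-free buffer control wells, on both duplicate plates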
# Kir21 sel: tests whether KCNK9 modulators also affect mouse Kir2.1; shares compounds with KCNK9 inh; actives 4% (n = 4,900); Kir2.1 cells, FluxOR thallium flux fluorescence; inhibition, % at 10 µM;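 active means thallium signal drop more than 5 SD beyond the mean of the no-compound control wells, seen in both duplicate plates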;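 further: signal is fluorescence rise after thallium addition divided by baseline fluorescence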
# HEK293 Tl ctr: non-induced cell nonspecific activity of KCNK9 modulators; shares compounds with KCNK9 inh; non-induced KCNK9-HEK293, FluxOR thallium flux; actives 40% (n = 4,900); AID 492997; inhibition, % at 10 µM;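 active means thallium signal drop beyond 5 SD of the untreated control mean, on both duplicate plates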
# KCNK3 confirm: confirmation of human KCNK3 two-pore domain potassium channel inhibitors. shares compounds with KCNK3 block. CHO-KCNK3 thallium flux, FluxOR fluorescence; 0% buffer, 100% carvedilol maximal block. ratio percent of control, % at 10 µM. actives 99% (n = 2,400);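 active means ratio percent of control, averaged over triplicates, above buffer control mean plus 5 SD, cut at about 64% in these data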;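 further: ratio is the fluorescence rise from min to max over baseline after thallium stimulus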
# KCNK3 noninduced: counter-screen for KCNK3 inhibitors: effect in non-induced cells; shares compounds with KCNK3 block; non-induced KCNK3 parental cells, FluxOR thallium flux; active compounds read low; thallium flux ratio (lower = more inhibition) at 10 µM; actives 40% (n = 2,400); AID 651747;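 active means thallium flux ratio, averaged over three wells, more than 5 SD below the buffer control mean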;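 further: host cells are CHO cells without KCNK3 induction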
# A number is an active result; 0 = inactive; - = no result given; + = active, no number.
SMILES,KCNK9 inh,KCNQ1 act,KCNQ1 block,KCNK3 block,hERG protect,Kir21 inh,KCNK9 inh conf,Kir21 sel,HEK293 Tl ctr,others
CCc1cccc(NC(=S)N(CCOC)C2CCN(C(C)=O)CC2)c1,0,0,0,0,0,0,-,-,-,
CN(Cc1ccc(F)cc1)Cc1nc(CCc2ccccc2)no1,0,0,0,0,0,0,0,0,0,
CCCCNC(=S)Nc1ccc(SC(F)F)cc1,-7.68,0,8,-10.1,0,0,-,-,-,KCNQ1 block val=91.0;CHO Tl flux=0;KCNQ1 ephys val=+;KCNQ2 spec=0;KCNQ1-KCNE1 inh=61.0%;KCNK3 confirm=120.7;KCNK3 noninduced=0.146
COc1ccc(CN2CCCC(C(=O)c3ccc(SC)cc3)C2)cc1Cn1cccn1 (stereo not drawn),0,0,0,0,0,0,0,0,0,
O=C(CC1SC(=Nc2ccccc2)N(CCCO)C1=O)Nc1ccc(Cl)cc1 (stereo not drawn),0,0,9,0,0,0,0,0,0,KCNQ1 block val=72;CHO Tl flux=0;KCNQ2 spec=78%;KCNQ1-KCNE1 inh=110%
COc1ccc(CN2CCC(n3nccc3NC(=O)c3cccc(F)c3)CC2)cc1O,0,0,0,0,0,0,-,-,-,
Cc1onc(-c2ccccc2)c1C(=O)OCCOc1cccc(Cl)c1,0,0,7,-14.2,0,0,-,-,-,KCNQ1 block val=85.5;CHO Tl flux=0;KCNQ2 spec=86.3%;KCNQ1-KCNE1 inh=150.5%;KCNK3 confirm=90.3;KCNK3 noninduced=0
CCCCS(=O)(=O)N1CCCC(C(=O)Nc2ccc3c(c2)CCC3)C1 (stereo not drawn),0,0,0,0,0,0,-,-,-,
O=CN1CCN(c2c([N+](=O)[O-])c(=O)oc3ccccc23)CC1,0,0,0,0,0,0,-,-,-,
O=C1CCCc2nc(N3CCN(C(c4ccccc4)c4ccccc4)CC3)ncc21,0,0,8,-8.76,0,0,-,-,-,KCNQ1 block val=96.5;CHO Tl flux=0;KCNQ1 ephys val=0;KCNQ2 spec=108.0%;KCNQ1-KCNE1 inh=165.0%;KCNK3 confirm=119.3;KCNK3 noninduced=0.145
Cc1nc2ccccc2n1Cc1ccccc1,0,0,0,0,0,0,-,-,-,
O=[N+]([O-])c1ccc(F)cc1OCc1cccc(S(=O)(=O)N2CCOCC2)c1,0,0,0,0,0,0,-,-,-,
O/N=C(\c1ccc(Cl)cc1Cl)c1ncc(C(F)(F)F)cc1Cl,-13.3,0,0,-9.8,0,0,61.5%,0,44.0%,KCNK3 confirm=97.0;KCNK3 noninduced=0.136
CCOC(=O)C1(CCc2ccccc2)CCN(Cc2cc(OC)c(OC)cc2OC)CC1,0,0,0,0,0,0,0,0,0,
CC(C)c1ccc(/C=C2\SC(=O)N(CC(=O)NCCCn3ccnc3)C2=O)cc1,0,0,0,0,0,0,-,-,-,
COc1ccccc1NC(=O)c1cc2cc(Br)ccc2cc1O,0,0,9,-8.76,0,0,-,-,-,KCNQ1 block val=126.0;CHO Tl flux=0;KCNQ1 ephys val=0;KCNQ2 spec=97.0%;KCNQ1-KCNE1 inh=107.0%;KCNK3 confirm=135.0;KCNK3 noninduced=0.105
C#CCn1c(O)c(N=NC(=O)C(O)c2ccccc2)c2ccccc21 (stereo not drawn),0,0,0,0,0,0,-,-,-,
CN(C)c1ccc(C=C2SC(=S)NC2=O)cc1,-,-,-,0,-,-,-,-,-,
COc1ccc(-c2cn(-c3ccc(C)cc3)c(=O)n2CC(=O)Nc2ccc(OC)cc2OC)cc1,0,0,0,0,0,0,0,0,0,
C=CC(=O)NCCCc1cc(C(C)(C)C)c(O)c(C(C)(C)C)c1,0,0,0,0,0,0,0,0,0,
Cc1cc(NC(=O)COC(=O)C2CC(=O)N(c3cccc(Cl)c3)C2)no1 (stereo not drawn),0,0,0,0,0,0,-,-,-,
CCc1cccc(C)c1NC(=O)CSc1nc2ccncc2[nH]1,0,0,0,0,0,0,-,-,-,
COc1ccc(-c2csc3ncnc(N4CCN(c5ccccc5)CC4)c23)cc1,-6.72,0,15,0,0,0,-,-,-,KCNQ1 block val=134.0;CHO Tl flux=0.367;KCNQ2 spec=132.3%;KCNQ1-KCNE1 inh=+;KCNK3 confirm=106.3;KCNK3 noninduced=0.128
CN(Cc1ccccc1F)C(=O)c1ccc(Oc2ccccc2)cc1,0,0,0,0,0,0,0,0,0,
O=C(Nc1cccnc1)c1cc(-c2ccc(Br)cc2)nc2ccccc12,-9.7,0,8,-15.4,0,0,33.0%,0,0,KCNQ1 block val=142.5;CHO Tl flux=0.25;KCNQ2 spec=139.3%;KCNQ1-KCNE1 inh=+;KCNK3 confirm=143.0;KCNK3 noninduced=0
SMILES,KCNK9 inh,KCNQ1 act,KCNQ1 block,KCNK3 block,hERG protect,Kir21 inh,KCNK9 inh conf,Kir21 sel,HEK293 Tl ctr,others
CCOC(=O)C1(CCCc2ccccc2)CCN(Cc2nccn2CC)CC1,0,0,0,0,0,0,0,0,0,
COC(=O)CSc1nc2c(c(-c3ccco3)c1C#N)CCCC2,0,0,0,0,0,0,-,-,-,
COc1ccc(CNC(=O)C[C@H]2C(=O)N(c3ccccc3)C[C@@H]2Cc2ccccc2)cc1,-9.9,0,0,0,0,0,60%,0,0,
O=C(Nc1ccccc1)C1=C(O)CC(c2ccco2)CC1=Nc1ccccc1 (stereo not drawn),-11.5,0,0,0,0,0,27.0%,0,36.0%,KCNK3 confirm=114.7;KCNK3 noninduced=0.155
Cc1cccc2cc3c(N)c(C#N)sc3nc12,0,0,0,0,0,0,-,-,-,
O=C(c1ccc(Cl)c(S(=O)(=O)N2CCCCCC2)c1)N1CCCC(C(F)(F)F)C1 (stereo not drawn),0,0,0,0,0,0,0,0,0,
CN(CC(=O)Nc1cccc(S(=O)(=O)N2CCOCC2)c1)CC(=O)Nc1ccc(Cl)c(C(F)(F)F)c1,0,0,8,-11.5,0,0,-,-,-,KCNQ1 block val=118.5;CHO Tl flux=0;KCNQ1 ephys val=0;KCNQ2 spec=93.3%;KCNQ1-KCNE1 inh=54.0%;KCNK3 confirm=119.7;KCNK3 noninduced=0.136
CCOc1ccccc1C(=O)Nc1cc2c(cc1N1CCCC1)n(CC)c(=O)n2CC,-13.9,0,0,-8.78,0,0,51.0%,0,22.5%,KCNK3 confirm=101.0;KCNK3 noninduced=0
